Among the data in ChEMBL document CHEMBL1123845 (J Med Chem, 1987) are IC50 and inhibition values, retold here.

SMILES strings stand for the structures. Activity calls are given as the source filed them. The calls are words filed in the database; no cut-off is given here.

The first experiment has as its target T1, Polyunsaturated fatty acid 5-lipoxygenase (Rattus norvegicus, UniProt P12527).
T1 sequence (P12527 whole entry): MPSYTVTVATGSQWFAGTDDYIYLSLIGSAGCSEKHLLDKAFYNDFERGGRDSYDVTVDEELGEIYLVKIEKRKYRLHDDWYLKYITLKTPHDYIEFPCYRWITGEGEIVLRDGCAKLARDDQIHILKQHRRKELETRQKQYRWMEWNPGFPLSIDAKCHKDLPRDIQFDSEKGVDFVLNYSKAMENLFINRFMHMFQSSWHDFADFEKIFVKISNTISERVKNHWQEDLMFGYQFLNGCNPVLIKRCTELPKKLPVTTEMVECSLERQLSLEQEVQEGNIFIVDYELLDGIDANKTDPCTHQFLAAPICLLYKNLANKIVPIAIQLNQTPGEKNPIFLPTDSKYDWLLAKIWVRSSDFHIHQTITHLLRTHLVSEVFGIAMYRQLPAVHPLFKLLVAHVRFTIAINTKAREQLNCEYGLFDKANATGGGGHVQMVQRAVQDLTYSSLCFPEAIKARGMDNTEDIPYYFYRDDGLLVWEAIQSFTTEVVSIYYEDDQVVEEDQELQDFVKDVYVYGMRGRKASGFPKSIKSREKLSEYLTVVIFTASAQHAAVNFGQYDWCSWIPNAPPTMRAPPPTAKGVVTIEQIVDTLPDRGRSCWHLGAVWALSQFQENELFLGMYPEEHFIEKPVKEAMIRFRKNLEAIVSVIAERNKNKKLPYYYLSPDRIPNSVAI
The experiment in a line: (§1) Compound was evaluated for the inhibition of rat basophilic leukemia-1 (RBL-1) 5-Lipoxygenase at 100 uM; NS = no significant activity. In kind it is cell-based. The essentials:
(§2)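 Enzyme source: 20000g supernatant of sonicated RBL-1 cells (1.5 × 10⁶ cell equivalents) in pH 6.8 BES/PIPES buffer with EDTA, CaCl₂ and NaCl. Compound or 2% DMSO vehicle preincubated 20 min at 37 °C. Reaction started with 66 μM arachidonic acid carrying [¹⁴C] tracer and run 5 min. Acid stop, ether extraction, then TLC. [¹⁴C]5-HETE counted and corrected by [³H]-5-HETE recovery.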
As for `CCCCCC(O)/C=C/C=C/CCCCC(=O)O` (stereo not given), the IC50 (in general, the concentration at which inhibition is half-maximal) is “Not Active”.

The target in another experiment is T2, Polyunsaturated fatty acid 5-lipoxygenase (Rattus norvegicus) (UniProt P12527).
T2 sequence (whole entry): T1 sequence (P12527 whole entry)
The experiment can be described thus: Compound was evaluated for the inhibition of rat basophilic leukemia-1 (RBL-1) 5-Lipoxygenase at 10 uM. The experiment is classed as cell-based. In outline:
as §2
As to `CCCCCC(O)/C=C/C=C/CCCCCCC(=O)O` (stereo not given), the inhibition (commonly the drop in the measured response relative to a control, in per cent) came out at 24%.

The next experiment deals with T2, Polyunsaturated fatty acid 5-lipoxygenase (Rattus norvegicus). The experiment in a line: Compound was evaluated for the inhibition of rat basophilic leukemia-1 (RBL-1) 5-Lipoxygenase at 75 uM. In kind it is cell-based. In outline:
as §2
Turning to `CCCCCC(O)CC/C=C\CCCCCCCCCC(=O)O` (stereo not given), the inhibition was 36%.

The target is the same in a further experiment. The experiment can be described thus: Inhibition of rat basophilic leukemia-1 (RBL-1) 5-Lipoxygenase at 100 uM. In kind it is cell-based. In outline:
as §2
Consider `CCCCCC(O)/C=C/C#CCCCCCCCC(=O)O` (stereo not given), for which the inhibition amounted to 24%. Still for that read-out and setting: then `CCCCCC(O)/C=C\C=C/CCCCCCCCCC(=O)O` (stereo not given), with 44%. Still for that read-out and setting: with `CCCCCC1/C=C/C=C\CCCCCCCCCC(=O)O1` (stereo not given) the figure was 42%; with `CCCCCC(O)/C=C/C#CCCCCCCC(=O)O` (stereo not given), 18%. Still for that read-out and setting: then `COC(=O)CCCCC(O)/C=C/C#CCCCCCCCCCC(=O)O` (stereo not given), with 22%; and `CCCCCC(O)/C=C/C=C/CCCCCC(=O)O` (stereo not given), with 17%. The compound `O=C(O)CCCCCCCCC/C=C\C=C\C(O)CCCCCO` (stereo not given) came in with an inhibition of 46%. Still for that read-out and setting: then `CCCCCC(/C=C/C#CCCCCCCCCCC(=O)O)OC(C)=O` (stereo not given), with 40%; and `CCCCCC(O)/C=C/C=C/CCCCCCCCC(=O)O` (stereo not given), with 39%; and `CCCCCC/C=C/C=C\CCCCCCCCCC(=O)O`, with 16%. The same measure, in the same setting: with `CCCCCC(O)c1cccc(OCCCCCCCC(=O)O)c1` (stereo not given) the figure was 23%. The same measure, in the same setting: then `COC(=O)CCCCC(O)/C=C/C=C/CCCCCCCCCC(=O)O` (stereo not given), with 31%; and `CCCCCC/C=C/C#CCCCCCCCCCC(=O)O`, with 48%; and `CCCCCC(O)C#C/C=C/CCCCCCCCCC(=O)O` (stereo not given), with 30%.

The next experiment shares this target. Described as §1. In kind it is cell-based. In outline:
as §2
As to `CCCCC[C@H](O)CCCCCCCCCCCCCC(=O)O`, the inhibition result is “inactive”. On to `O=C(O)CCCCCCCCCC#C/C=C/C(O)CCCCC(=O)O` (stereo not given), for which the inhibition entry was “inactive”. `CCCCCC(O)/C=C/C#CCCCCCC(=O)O` (stereo not given): the inhibition entry is “inactive”.

Consider `CCCCCC(O)/C=C/C#CCCCCC(=O)O` (stereo not given), for which the inhibition result was “inactive”.

For the next experiment the target is unchanged. The experiment in a line: Compound was evaluated for the inhibition of rat basophilic leukemia-1 (RBL-1) 5-Lipoxygenase at 300 uM. In kind it is cell-based. In outline: as §2
Take `CCCCC[C@H](O)/C=C/C=C\CCCCCCCC(=O)OC`: the inhibition was determined as 34%. Still for that read-out and setting: then `CCCCC[C@H](O)/C=C/C=C\CCCCCCCCCC(=O)OC`, with 34%; and `CCCC(O)/C=C/C#CCCCCCCCCC(=O)O` (stereo not given), with 46%.

Another experiment shares this target. The experiment can be described thus: Compound was evaluated for the inhibition of rat basophilic leukemia-1 (RBL-1) 5-Lipoxygenase at 33 uM. The experiment is classed as cell-based. The essentials:
as §2
In turn, `CCCCCC1/C=C/C#CCCCCCCCCCC(=O)O1` (stereo not given) showed an inhibition of 16%.

The target is the same in a further experiment. The experiment in a line: Compound was evaluated for the inhibition of rat basophilic leukemia-1 (RBL-1) 5-Lipoxygenase at 30 uM. The experiment is classed as cell-based. In outline:
as §2
Turning to `CCCCCC(O)/C=C/C#CCCCCCCCCCC(=O)N(CC)CC` (stereo not given), the inhibition is 49%. Take `CCCCCC(O)/C=C/C#CCCCCCCCCCCC(=O)O` (stereo not given): the inhibition amounted to 24%.

As to `CCCCCC(O)/C=C/C=C/CCCCCCCCCC(=O)O` (stereo not given), the inhibition is 33%. Still for that read-out and setting: with `CCCCCC/C=C/C#CCCCCCCCCC(=O)O` the figure was 33%; with `CCCCCC(O)/C=C/C=C/CCCCCCCCCCC(=O)O` (stereo not given), 41%. Still for that read-out and setting: with `CCCCC[C@H](O)/C=C/C=C\CCCCCCCCCC(=O)N(CC)CC` the figure was 39%.

The target is the same in another experiment. The experiment can be described thus: Compound was evaluated for the inhibition of rat basophilic leukemia-1 (RBL-1) 5-Lipoxygenase at 40 uM. The experiment is classed as cell-based. In outline: as §2
In the case of `CCCCCCC(O)/C=C/C=C/CCCCCCCCCC(=O)O` (stereo not given), the inhibition turned out to be 49%.

The next experiment deals with T1, Polyunsaturated fatty acid 5-lipoxygenase. The experiment can be described thus: Inhibition of rat basophilic leukemia-1 (RBL-1) 5-lipoxygenase. In kind it is cell-based. The essentials:
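Enzyme source: 20000g supernatant of sonicated RBL-1 cells (1.5 × 10⁶ cell equivalents) in pH 6.8 BES/PIPES buffer with EDTA, CaCl₂ and NaCl. Compound or 2% DMSO vehicle preincubated 20 min at 37 °C. Acid stop, ether extraction, then TLC. [¹⁴C]5-HETE counted and corrected by [³H]-5-HETE recovery.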
In the case of `CCCCCC(O)/C=C\C=C\CCCCCCCCCC(=O)O` (stereo not given), the IC50 is 58 µM. Same read-out and setting: with `CCCCCC(/C=C/C=C\CCCCCCCCCC(=O)O)OC(C)=O` (stereo not given) the figure was 76 µM; with `CCCCC[C@H](O)/C=C/C=C\CCCCCCCCCC(=O)O`, 26 µM; with `CCCCC[C@@H](/C=C/C=C\C/C=C\C/C=C\CCCC(=O)O)OC(C)=O`, 17 µM. The same measure, in the same setting: with `CCCCC[C@H](O)/C=C/C=C\C/C=C\C/C=C\CCCCCC(=O)OC` the figure was 6.5 µM; with `CCCCC/C=C\C/C=C\C/C=C\C=C\C1CCCC(=O)O1` (stereo not given), 23 µM.

As for `CCCC(O)/C=C/C#CCCCCCCCCCC(=O)O` (stereo not given), half-maximal inhibition (IC50) required 260 µM.

Compound `CCCCCC(O)/C=C/C#CCCCCCCCCC(=O)O` (stereo not given) gave an IC50 of 73 µM. On the same count and under the same terms, then `CCCCC/C=C\C/C=C\C/C=C\C=C\C(O)CCCC(=O)O` (stereo not given), with 77 µM; and `CCCCCC(O)/C=C/C#CCCCCCCCCCC(=O)O` (stereo not given), with 66 µM; and `CCCCC[C@H](O)/C=C/C=C\C/C=C\C/C=C\CCCC(=O)OC`, with 64 µM.

In the case of `CCCCCC(O)C#CC#CCCCCCCCCCC(=O)O` (stereo not given), half-maximal inhibition (IC50) required 27 µM. Regarding `CCCCC[C@@H](/C=C/C=C\C/C=C\C/C=C\CCCC(=O)O)OO`, half-maximal inhibition (IC50) required 3.4 µM. In the case of `CCCCC[C@H](O)/C=C/C=C\C/C=C\C/C=C\CCCC(=O)O` [ICOMUCRET], the IC50 worked out at 7.3 µM. For the compound `CCCCC[C@H](O)/C=C\C=C/C/C=C\CCCCCCC(=O)O`, half-maximal inhibition (IC50) required 77 µM.

`CCCCC[C@H](O)/C=C/C=C\C/C=C\C=C\C(O)CCCC(=O)O` (stereo not given in full) yielded an IC50 of 270 µM. The same measure, in the same setting: with `CCCCC[C@H](O)/C=C/C=C\C/C=C/CCCCC(=O)O` the figure was 29 µM; with `CCCCC[C@H](O)/C=C/C=C\C/C=C\C=C\C1CCCC(=O)O1` (stereo not given in full), 25 µM; with `CCCCCC(O)/C=C/C=C\CCCCCCCCCC(=O)O` (stereo not given), 35 µM.

`O=C(O)CCCCCCCCCC#C/C=C/C(O)CC1CCCC1` (stereo not given) yielded an IC50 of 82 µM.

The compound `CCCCC[C@H](O)/C=C/C=C\C/C=C\C/C=C\CCCCCC(=O)O` had an IC50 of 62 µM. Compound `CCCCC[C@H](O)/C=C/C=C\CCCCCCCC(=O)O` had an IC50 of 82 µM. `CCCCCC(=O)/C=C/C=C\CCCCCCCCCC(=O)O` had an IC50 of 55 µM. Still for that read-out and setting: then `CCCCCC(=O)/C=C/C=C\C/C=C\C/C=C\CCCC(=O)O`, with 26 µM; and `CCCCCCC(O)/C=C/C#CCCCCCCCCCC(=O)O` (stereo not given), with 32 µM. Still for that read-out and setting: with `O=C(O)CCCCCCCCC/C=C/C=C/C(O)CC1CCCC1` (stereo not given) the figure was 61 µM; with `CCCCC[C@@H](/C=C/C=C\C/C=C\C/C=C\CCCC(=O)OC)OC(C)=O`, 7.2 µM; with `CCCC(O)/C=C/C=C/CCCCCCCCCC(=O)O` (stereo not given), 160 µM.
